Data taken from ChEMBL document CHEMBL4371044, “Celastrol Promotes Weight Loss in Diet-Induced Obesity by Inhibiting the Protein Tyrosine Phosphatases PTP1B and TCPTP in the Hypothalamus” (J Med Chem, 2018).
The source made the active and inactive calls. The rule behind the calls is not given here.

What was measured:
[1] = target: T1, Tyrosine-protein phosphatase non-receptor type 1 (Homo sapiens) (UniProt P18031); test: Inhibition of human N-terminal His6-tagged PTP1B catalytic domain (1 to 393 residues) expressed in Escherichia coli strain Rosetta2 (DE3) up to 500 uM using pNPP as substrate preincubated for 10 mins followed by substrate addition and measured after 10 mins by […]
T1 sequence (whole entry): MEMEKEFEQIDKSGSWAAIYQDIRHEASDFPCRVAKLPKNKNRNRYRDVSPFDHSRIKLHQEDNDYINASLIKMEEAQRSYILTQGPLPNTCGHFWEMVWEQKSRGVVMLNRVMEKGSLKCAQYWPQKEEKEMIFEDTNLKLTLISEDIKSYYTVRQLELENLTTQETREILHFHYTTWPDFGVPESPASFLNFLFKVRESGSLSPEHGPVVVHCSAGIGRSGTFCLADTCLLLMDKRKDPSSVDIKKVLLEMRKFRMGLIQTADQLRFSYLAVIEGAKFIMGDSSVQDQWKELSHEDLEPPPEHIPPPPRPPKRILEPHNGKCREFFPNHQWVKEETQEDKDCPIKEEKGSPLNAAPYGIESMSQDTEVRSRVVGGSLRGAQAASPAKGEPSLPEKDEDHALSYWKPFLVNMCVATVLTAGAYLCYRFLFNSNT

[2] = target: T2, Tyrosine-protein phosphatase non-receptor type 2 (Homo sapiens) (UniProt P17706); test: Inhibition of human N-terminal His6-tagged TCPTP catalytic domain (1 to 296 residues) expressed in Escherichia coli strain Rosetta2 (DE3) up to 500 uM using pNPP as substrate preincubated for 10 mins followed by substrate addition and measured after 10 mins by […]
T2 sequence (whole entry): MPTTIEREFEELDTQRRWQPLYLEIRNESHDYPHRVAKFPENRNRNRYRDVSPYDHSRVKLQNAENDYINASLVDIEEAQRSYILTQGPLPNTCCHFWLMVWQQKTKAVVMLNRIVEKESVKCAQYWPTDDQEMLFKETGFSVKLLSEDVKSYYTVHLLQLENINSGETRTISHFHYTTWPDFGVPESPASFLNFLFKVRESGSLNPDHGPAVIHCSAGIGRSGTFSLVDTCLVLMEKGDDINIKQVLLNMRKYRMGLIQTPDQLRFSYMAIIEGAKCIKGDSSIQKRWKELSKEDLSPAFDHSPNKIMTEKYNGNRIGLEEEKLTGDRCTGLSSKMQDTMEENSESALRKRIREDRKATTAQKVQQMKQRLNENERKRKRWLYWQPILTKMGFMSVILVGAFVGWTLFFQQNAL

[3] = target: Receptor-type tyrosine-protein phosphatase epsilon (Homo sapiens, UniProt P23469); test: Inhibition of human PTPRE (107 to 707 residues) expressed in Escherichia coli strain BL21(DE3) using DiFMUP as substrate preincubated for 10 mins followed by substrate addition and measured after 10 mins by fluorescence assay
How it was run: (§1)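 Selectivity panel on enzymes expressed in E. coli BL21(DE3), purified by nickel affinity then size exclusion. DiFMUP fluorescence assay run as for PTP1B/TCPTP, with per-enzyme conditions in a supplementary table; nonlinear regression for IC50; three independent experiments.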

[4] = target: T1, Tyrosine-protein phosphatase non-receptor type 1 (Homo sapiens); test: (§2) Binding affinity to human N-terminal His6-tagged PTP1B catalytic domain (1 to 298 residues) expressed in Escherichia coli strain Rosetta2 (DE3) assessed as association half life using DiFMUP as substrate preincubated for 10 mins followed by substrate addition measured for 10 mins fluorescence assay
[5] = target: T1, Tyrosine-protein phosphatase non-receptor type 1 (Homo sapiens); test: Inhibition of human N-terminal His6-tagged PTP1B catalytic domain (1 to 393 residues) expressed in Escherichia coli strain Rosetta2 (DE3) using DiFMUP as substrate preincubated for 10 mins followed by substrate addition and measured after 10 mins in presence of 0.1 mg/ml BSA by fluorescence assay
How it was run: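 DiFMUP IC50 assay (1 nM enzyme, 10 min preincubation, substrate at Km, 37 °C, ex 358/em 455 nm), repeated as an aggregation check under three altered conditions: 10-fold enzyme (10 nM), 0.05% Tween 20, or 0.1 mg/mL BSA in buffer.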

Mus musculus [6] = test: Antiobesity activity in high fat diet-induced obese Ptpn1fl/fl/Ptpn2fl/fl null C57BL/6 mouse assessed as hypophagia at 100 ug/kg, ip for 10 consecutive days; format: functional, organism-based
[7] = target: T3, Tyrosine-protein phosphatase non-receptor type 1 (Homo sapiens, UniProt P18031); test: as §2, with “rate constant” for “half life”
T3 sequence (P18031 whole entry): T1 sequence (whole entry)

[8] = target: T3, Tyrosine-protein phosphatase non-receptor type 1; test: Binding affinity to human N-terminal His6-tagged PTP1B catalytic domain (1 to 298 residues) expressed in Escherichia coli strain Rosetta2 (DE3) by switch sense technology based assay
How it was run: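 switchSENSE, fluorescence proximity mode: PTP1B1−298 immobilized on chip, analyte injected at increasing concentrations up to 100 μM at 100 μL/min in PE40 buffer (10 mM phosphate pH 7.4, 40 mM NaCl, 50 μM EGTA/EDTA, 0.05% Tween 20). Buffer rinse for dissociation, recorded at the three highest concentrations; kon, koff, KD fitted.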

Mus musculus [9] = test: Antiobesity activity in high fat diet-induced obese Ptpn1fl/fl/Ptpn2fl/fl null C57BL/6 mouse assessed as reduction in body weight at 100 ug/kg, ip for 10 consecutive days; format: functional, organism-based
How it was run: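 Male Ptpn1fl/fl, Ptpn2fl/fl or double-floxed mice: chow 8 weeks, then high-fat diet (45% energy from fat) 12 weeks. Bilateral intra-ARC stereotaxic injection of rAAV-CMV-Cre-GFP or rAAV-CMV-GFP, 100 nL/side. After 2 weeks recovery, vehicle or 100 μg/kg ip daily at 6 pm for 10 days; body weight tracked; two-way repeated-measures ANOVA with Tukey test; means ± SEM.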

[10] = target: T1, Tyrosine-protein phosphatase non-receptor type 1 (Homo sapiens); test: Reversible inhibition of human N-terminal His6-tagged PTP1B catalytic domain (1 to 298 residues) expressed in Escherichia coli strain Rosetta2 (DE3) at 10 times IC50 using DiFMUP as substrate preincubated for 30 mins followed by 100 fold compound dilution and substrate addition measured for 60 mins fluorescence assay
Mus musculus [11] = test: Antiobesity activity in high fat diet-induced obese Ptpn2fl/fl null C57BL/6 mouse assessed as hypophagia at 100 ug/kg, ip for 10 consecutive days; format: functional, organism-based
[12] = target: T3, Tyrosine-protein phosphatase non-receptor type 1; test: Inhibition of human N-terminal His6-tagged PTP1B catalytic domain (1 to 393 residues) expressed in Escherichia coli strain Rosetta2 (DE3) using DiFMUP as substrate preincubated for 10 mins followed by substrate addition and measured after 10 mins by fluorescence assay
How it was run: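 Tag-cleaved, SEC-purified enzyme at 1 nM, preincubated 10 min with compound at 15 concentrations from 0–500 μM (5% DMSO final) in 25 mM Bis-Tris propane pH 7.5, 50 mM NaCl, 2 mM EDTA. DiFMUP added at each construct's Km (10, 7, 10, 9 μM for PTP1B1−298, PTP1B1−393, TCPTP1−296, TCPTP1−336). Read ex 358/em 455 nm continuously 10 min at 37 °C; triplicate; log(inhibitor)-response fit.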

[13] = Inhibition of mouse LMPTP-A (1 to 158 residues) expressed in Escherichia coli strain BL21(DE3) using DiFMUP as substrate preincubated for 10 mins followed by substrate addition and measured after 10 mins by fluorescence assay; how it was run: as §1

Sequence of Receptor-type tyrosine-protein phosphatase epsilon (P23469 whole entry, the tested form may be a part): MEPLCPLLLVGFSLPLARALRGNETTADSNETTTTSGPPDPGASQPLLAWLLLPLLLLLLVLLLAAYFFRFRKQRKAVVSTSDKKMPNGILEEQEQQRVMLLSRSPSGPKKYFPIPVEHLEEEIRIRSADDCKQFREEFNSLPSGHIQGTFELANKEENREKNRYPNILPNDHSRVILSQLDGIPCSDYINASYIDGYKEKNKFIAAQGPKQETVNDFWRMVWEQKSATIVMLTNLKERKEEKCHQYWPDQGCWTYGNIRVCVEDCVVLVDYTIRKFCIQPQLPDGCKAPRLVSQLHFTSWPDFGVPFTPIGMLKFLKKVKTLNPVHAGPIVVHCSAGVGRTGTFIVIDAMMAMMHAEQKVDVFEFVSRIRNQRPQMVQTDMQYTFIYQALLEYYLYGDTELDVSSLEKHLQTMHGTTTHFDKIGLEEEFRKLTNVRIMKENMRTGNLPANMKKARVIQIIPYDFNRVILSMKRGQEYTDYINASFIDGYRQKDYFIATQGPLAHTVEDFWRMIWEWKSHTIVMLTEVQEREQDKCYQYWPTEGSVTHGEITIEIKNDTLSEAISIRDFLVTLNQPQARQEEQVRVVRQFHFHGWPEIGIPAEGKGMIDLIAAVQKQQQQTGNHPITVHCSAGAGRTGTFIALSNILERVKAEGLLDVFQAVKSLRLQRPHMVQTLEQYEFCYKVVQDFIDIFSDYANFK

## CC1=C(O)C(=O)C=C2C1=CC=C1[C@@]2(C)CC[C@@]2(C)[C@@H]3C[C@](C)(C(=O)O)CC[C@]3(C)CC[C@]12C [CELASTROL]
[1]
  inhibition: Active
[2]
  inhibition: Active
[3]
  IC50: > 500 µM
[4]
  T1/2: 31.9 min
[5]
  inhibition: Active
Mus musculus [6]
  Activity: Active
[7]
  kon: 59.46 M⁻¹ s⁻¹
[8]
  Kd: 6.08 µM
Mus musculus [9]
  Activity: Active
[10]
  inhibition: Active
Mus musculus [11]
  inhibition: Active
[12]
  IC50: 2.1 µM
[13]
  IC50: 95.3 µM
